Assay results pooled from the literature.
Lines come from different studies, so protocols differ.
Target: Serine/threonine-protein kinase 16 (STK16, Homo sapiens, UniProt O75716)

Compound	test	conditions	endpoint	value
Nc1ncc(-c2nc(N3CCOCC3)nc(N3CCOCC3)n2)c(C(F)F)n1	binding, competition with immobilised ligand	10 µM	remaining binding	56%
COc1cc(Nc2ncc(F)c(Nc3ccc4c(n3)NC(=O)C(C)(C)O4)n2)cc(OC)c1OC	binding, competition with immobilised ligand	10 µM	inhibition	100%
COc1ncccc1-c1cnn2ccc(N3CCN(C(=O)OC(C)C)CC3)nc12	binding, competition with immobilised ligand	1 µM	remaining binding	55%
Cc1nn(C)cc1-c1nc2c(N3CCN(Cc4ccc(Cl)cc4)CC3)c(Cl)cnc2[nH]1	binding, competition with immobilised ligand	1 µM	remaining binding	18%
Cn1cc(-c2cc(F)cc(N3CCn4c(cc5c4CCCC5)C3=O)c2CO)cc(Nc2ccc(N3CCN(C4COC4)CC3)cn2)c1=O	enzyme activity, inhibitor	0.1 µM	inhibition	10%
O=c1[nH]c2ccccc2n1C1CCN(Cc2ccc(-c3[nH]c4cc5ncnc5cc4nc3-c3ccccc3)cc2)CC1	cell-free assay	0.5 µM	remaining signal	99.5%
Cn1cc(-c2cccc(N3CCc4c(sc5c4CC(C)(C)C5)C3=O)c2CO)cc(Nc2ccncn2)c1=O	enzyme activity, inhibitor	1 µM	inhibition	-3%
Cn1cncc1[C@@](O)(COc1ccc(C#N)cc1-c1ccc(OC(F)(F)F)cc1)c1ccc(C#N)cc1	cell-free assay, competition with immobilised ligand	1 µM	remaining binding	99%
CC(C)(C)c1cc(C=C(C#N)C#N)cc(Br)c1O	enzyme activity, inhibitor	0.5 µM	remaining activity	99.2%
